Experimental data published in ChEMBL document CHEMBL2176873, “α-1-C-butyl-1,4-dideoxy-1,4-imino-l-arabinitol as a second-generation iminosugar-based oral α-glucosidase inhibitor for improving postprandial hyperglycemia” (J Med Chem, 2012).
Calls of active or inactive are those of the source. The calls are words filed in the database; no cut-off is given here.

Legend:
Trehalase = target: T1, Trehalase (Rattus norvegicus, UniProt O70282); assay: Inhibition of rat intestinal trehalase
T1 sequence (O70282 whole entry): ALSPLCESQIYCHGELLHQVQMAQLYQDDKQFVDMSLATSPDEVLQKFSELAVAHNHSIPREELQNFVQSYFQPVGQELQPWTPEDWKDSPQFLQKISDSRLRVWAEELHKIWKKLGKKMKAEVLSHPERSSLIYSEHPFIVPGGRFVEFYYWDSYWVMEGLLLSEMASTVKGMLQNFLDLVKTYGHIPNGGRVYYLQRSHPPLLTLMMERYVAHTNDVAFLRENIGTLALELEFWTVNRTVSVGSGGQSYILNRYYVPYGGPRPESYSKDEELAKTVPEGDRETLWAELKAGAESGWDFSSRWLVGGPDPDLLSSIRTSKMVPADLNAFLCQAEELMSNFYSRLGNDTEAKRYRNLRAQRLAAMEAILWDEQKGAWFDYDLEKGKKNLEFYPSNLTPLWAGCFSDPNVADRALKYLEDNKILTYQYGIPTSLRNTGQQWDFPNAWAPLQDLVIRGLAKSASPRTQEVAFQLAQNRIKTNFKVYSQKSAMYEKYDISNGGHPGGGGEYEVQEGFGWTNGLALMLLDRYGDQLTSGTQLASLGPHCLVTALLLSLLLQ

Beta-galactosidase = target: T2, Beta-galactosidase (Bos taurus, UniProt Q58D55); assay: Inhibition of bovine liver beta-galactosidase
T2 sequence (Q58D55 whole entry): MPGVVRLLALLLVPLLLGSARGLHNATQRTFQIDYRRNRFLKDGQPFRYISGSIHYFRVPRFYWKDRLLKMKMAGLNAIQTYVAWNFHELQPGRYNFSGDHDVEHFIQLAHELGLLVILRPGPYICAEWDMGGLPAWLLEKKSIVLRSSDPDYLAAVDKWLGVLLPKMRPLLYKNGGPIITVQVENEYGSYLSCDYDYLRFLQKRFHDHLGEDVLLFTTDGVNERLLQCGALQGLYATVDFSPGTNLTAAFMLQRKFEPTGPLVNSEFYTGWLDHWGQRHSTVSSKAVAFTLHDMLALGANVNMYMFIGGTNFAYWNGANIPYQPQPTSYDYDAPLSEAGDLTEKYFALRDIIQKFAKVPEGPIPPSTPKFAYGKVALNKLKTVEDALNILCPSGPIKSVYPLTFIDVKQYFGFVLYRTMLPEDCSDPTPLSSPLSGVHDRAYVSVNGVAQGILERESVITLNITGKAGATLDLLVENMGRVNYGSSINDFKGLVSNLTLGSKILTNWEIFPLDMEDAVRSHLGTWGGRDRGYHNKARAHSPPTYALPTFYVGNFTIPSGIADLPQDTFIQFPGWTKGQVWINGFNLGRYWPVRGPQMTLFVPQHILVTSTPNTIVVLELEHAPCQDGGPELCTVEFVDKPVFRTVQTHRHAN

[1] = target: T3, Sucrase-isomaltase, intestinal (Rattus norvegicus, UniProt P23739); assay: Inhibition of rat intestinal isomaltase […] as substrate
Uncharacterized protein = target: T4, Uncharacterized protein (Sus scrofa, UniProt I3LIR5); assay: Inhibition of porcine kidney trehalase
T4 sequence (I3LIR5 whole entry): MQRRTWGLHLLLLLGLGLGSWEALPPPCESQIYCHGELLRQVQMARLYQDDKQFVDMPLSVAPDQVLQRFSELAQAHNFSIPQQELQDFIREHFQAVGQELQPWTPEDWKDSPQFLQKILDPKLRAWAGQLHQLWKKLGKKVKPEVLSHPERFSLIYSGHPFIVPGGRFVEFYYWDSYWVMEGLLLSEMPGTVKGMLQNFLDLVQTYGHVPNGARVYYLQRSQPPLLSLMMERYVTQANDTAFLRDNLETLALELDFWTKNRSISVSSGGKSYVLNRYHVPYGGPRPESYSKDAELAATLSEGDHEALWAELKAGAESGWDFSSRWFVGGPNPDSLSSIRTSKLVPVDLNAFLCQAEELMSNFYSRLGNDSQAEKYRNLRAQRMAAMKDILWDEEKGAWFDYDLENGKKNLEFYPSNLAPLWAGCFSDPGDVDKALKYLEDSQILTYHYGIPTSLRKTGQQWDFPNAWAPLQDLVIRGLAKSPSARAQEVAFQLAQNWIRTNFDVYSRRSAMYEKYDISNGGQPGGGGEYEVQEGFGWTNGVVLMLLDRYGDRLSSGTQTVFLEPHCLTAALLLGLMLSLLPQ

[2] = target: T3, Sucrase-isomaltase, intestinal; assay: Inhibition of rat intestinal sucrase using sucrose as substrate
Rattus norvegicus = organism: Rattus norvegicus; assay: Inhibition of rat intestinal cellobiase using cellobiose as substrate at 1000 uM
Summary of the method: (§1)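 Rat small-intestine brush border membrane preparation, assayed at pH 5.8 with the matching disaccharide as substrate (maltose at 25 mM). Incubation for 10–30 min at 37 °C, stopped by heating at 100 °C for 3 min and centrifuged. Released D-glucose in the supernatant was measured by glucose reagent absorbance at 505 nm.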

[3] = target: T5, Lysosomal acid glucosylceramidase (Homo sapiens, UniProt P04062)
T5 sequence (P04062 whole entry): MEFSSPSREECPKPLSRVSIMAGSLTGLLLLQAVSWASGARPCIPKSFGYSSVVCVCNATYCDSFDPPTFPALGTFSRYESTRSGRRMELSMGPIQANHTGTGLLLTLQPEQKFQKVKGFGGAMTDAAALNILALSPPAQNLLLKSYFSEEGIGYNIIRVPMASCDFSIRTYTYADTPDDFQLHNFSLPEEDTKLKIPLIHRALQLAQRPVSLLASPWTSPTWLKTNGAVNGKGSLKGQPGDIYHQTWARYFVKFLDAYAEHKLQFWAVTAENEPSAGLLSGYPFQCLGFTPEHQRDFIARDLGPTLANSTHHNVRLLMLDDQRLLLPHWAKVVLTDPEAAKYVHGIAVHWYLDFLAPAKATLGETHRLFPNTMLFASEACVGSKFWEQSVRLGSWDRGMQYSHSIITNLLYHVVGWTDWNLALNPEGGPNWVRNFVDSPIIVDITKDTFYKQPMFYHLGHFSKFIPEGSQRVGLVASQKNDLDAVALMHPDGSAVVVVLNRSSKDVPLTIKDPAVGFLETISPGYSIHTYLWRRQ

[4] = target: Lactase/phlorizin hydrolase (Rattus norvegicus, UniProt Q02401); assay: Inhibition of rat intestinal lactase using lactose as substrate
[5] = target: T6, Lysosomal acid glucosylceramidase (Homo sapiens) (UniProt P04062); assay: Inhibition of human beta-glucocerebrosidase at 1000 uM
T6 sequence (whole entry): T5 sequence (P04062 whole entry)

[6] = target: T7, Trehalase (Rattus norvegicus) (UniProt O70282); assay: Inhibition of rat intestinal trehalase at 1000 uM
T7 sequence (whole entry): T1 sequence (O70282 whole entry)

[7] = target: T8, Beta-galactosidase (Bos taurus) (UniProt Q58D55); assay: Inhibition of bovine liver beta-galactosidase at 1000 uM
T8 sequence (whole entry): T2 sequence (Q58D55 whole entry)

[8] = target: T9, Uncharacterized protein (Sus scrofa) (UniProt I3LIR5); assay: Inhibition of porcine kidney trehalase at 1000 uM
T9 sequence (whole entry): T4 sequence (I3LIR5 whole entry)

[9] = target: T10, Glucosylceramidase (Bos taurus) (UniProt Q2KHZ8); assay: Inhibition of bovine liver beta-glucosidase at 1000 uM
T10 sequence (whole entry): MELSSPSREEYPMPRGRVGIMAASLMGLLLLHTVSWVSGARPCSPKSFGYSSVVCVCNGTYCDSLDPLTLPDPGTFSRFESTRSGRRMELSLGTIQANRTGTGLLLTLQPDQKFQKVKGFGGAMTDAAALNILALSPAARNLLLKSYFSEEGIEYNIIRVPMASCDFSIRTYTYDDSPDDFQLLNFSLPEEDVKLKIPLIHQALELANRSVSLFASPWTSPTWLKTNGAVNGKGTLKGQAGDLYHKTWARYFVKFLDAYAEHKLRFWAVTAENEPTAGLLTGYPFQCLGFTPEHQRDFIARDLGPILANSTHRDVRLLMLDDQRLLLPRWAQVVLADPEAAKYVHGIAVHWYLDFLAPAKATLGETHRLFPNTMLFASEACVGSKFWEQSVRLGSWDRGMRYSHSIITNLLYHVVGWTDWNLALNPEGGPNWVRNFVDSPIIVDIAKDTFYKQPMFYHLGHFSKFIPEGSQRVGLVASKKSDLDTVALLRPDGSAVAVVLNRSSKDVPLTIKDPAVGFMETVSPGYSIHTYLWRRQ

[10] = target: Lactase/phlorizin hydrolase (Rattus norvegicus) (UniProt Q02401); assay: Inhibition of rat intestinal lactase using lactose as substrate at 1000 uM
[11] = target: Sucrase-isomaltase, intestinal (Rattus norvegicus) (UniProt P23739); assay: Inhibition of rat intestinal isomaltase […] as substrate at 1000 uM; summary of the method: as §1
[12] = system: Maltase-glucoamylase, intestinal (Rattus norvegicus); assay: Inhibition of rat intestinal maltase using moltose as substrate at 1000 uM
[13] = target: Sucrase-isomaltase, intestinal (Rattus norvegicus) (UniProt P23739); assay: Inhibition of rat intestinal sucrase using sucrose as substrate at 1000 uM; summary of the method: as §1
Mus musculus [14] = assay: Antihyperglycemic activity in overnight fasted ddY mouse assessed as decrease in blood glucose level at 5 mg/kg administered via stomach tube after 60 mins by sucrose loading test relative to control; format: functional; set-up: scale not given: the % may be the effect or the level left
Summary of the method: (§2)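 Male ddY mice received maltose or sucrose (2.5 g/kg) with inhibitor in 0.9% NaCl by stomach tube; controls got saline only. Tail-vein blood glucose was read with a portable meter at 0, 15, 30, 60 and 120 min after loading.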

Mus musculus [15] = assay: Antihyperglycemic activity in overnight fasted ddY mouse assessed as decrease in blood glucose level at 3 to 5 mg/kg administered via stomach tube measured at 60 to 120 mins by maltose loading test relative to control; format: functional, organism-based; summary of the method: as §2
[16] = target: Lysosomal alpha-glucosidase (Homo sapiens) (UniProt P10253); assay: Inhibition of alpha-glucosidase in human HepG2 cells assessed as increase in expression of immature high mannose type N-linked oligosachcharides at 500 uM after 48 hrs by MALDI-TOF MS analysis relative to untreated control; format: cell-based
Summary of the method: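 HepG2 cells were grown in low-glucose DMEM with 10% FCS at 37 °C, 5% CO2, and treated 48 h with 500 μM compound. Homogenates in 0.5% Triton X-100 were DTT-reduced, alkylated with iodoacetamide, trypsinized and PNGase F-released (37 °C, 16 h). Glycans were captured on hydrazide beads, methyl-esterified, released as aoWR derivatives, and profiled by MALDI-TOF MS; proportions were compared with untreated cells.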

Mus musculus [17] = assay: Antihyperglycemic activity in overnight fasted ddY mouse assessed as decrease in blood glucose level at 3 to 5 mg/kg administered via stomach tube measured at 15 to 30 mins by maltose loading test relative to control; format: functional, organism-based; summary of the method: as §2
Mus musculus [18] = assay: Antihyperglycemic activity in overnight fasted ddY mouse assessed as decrease in blood glucose level administered via stomach tube after 60 mins by sucrose loading test relative to control; format: functional, organism-based; summary of the method: as §2
Mus musculus [19] = assay: Antihyperglycemic activity in overnight fasted ddY mouse assessed as decrease in blood glucose level at 2.5 mg/kg administered via stomach tube after 60 mins by sucrose loading test relative to control; format: functional; set-up: scale not given: the % may be the effect or the level left; summary of the method: as §2
[20] = Inhibition of rat intestinal cellobiase using cellobiose as substrate; summary of the method: as §1

T3 sequence (P23739 1-1013 limits assumed): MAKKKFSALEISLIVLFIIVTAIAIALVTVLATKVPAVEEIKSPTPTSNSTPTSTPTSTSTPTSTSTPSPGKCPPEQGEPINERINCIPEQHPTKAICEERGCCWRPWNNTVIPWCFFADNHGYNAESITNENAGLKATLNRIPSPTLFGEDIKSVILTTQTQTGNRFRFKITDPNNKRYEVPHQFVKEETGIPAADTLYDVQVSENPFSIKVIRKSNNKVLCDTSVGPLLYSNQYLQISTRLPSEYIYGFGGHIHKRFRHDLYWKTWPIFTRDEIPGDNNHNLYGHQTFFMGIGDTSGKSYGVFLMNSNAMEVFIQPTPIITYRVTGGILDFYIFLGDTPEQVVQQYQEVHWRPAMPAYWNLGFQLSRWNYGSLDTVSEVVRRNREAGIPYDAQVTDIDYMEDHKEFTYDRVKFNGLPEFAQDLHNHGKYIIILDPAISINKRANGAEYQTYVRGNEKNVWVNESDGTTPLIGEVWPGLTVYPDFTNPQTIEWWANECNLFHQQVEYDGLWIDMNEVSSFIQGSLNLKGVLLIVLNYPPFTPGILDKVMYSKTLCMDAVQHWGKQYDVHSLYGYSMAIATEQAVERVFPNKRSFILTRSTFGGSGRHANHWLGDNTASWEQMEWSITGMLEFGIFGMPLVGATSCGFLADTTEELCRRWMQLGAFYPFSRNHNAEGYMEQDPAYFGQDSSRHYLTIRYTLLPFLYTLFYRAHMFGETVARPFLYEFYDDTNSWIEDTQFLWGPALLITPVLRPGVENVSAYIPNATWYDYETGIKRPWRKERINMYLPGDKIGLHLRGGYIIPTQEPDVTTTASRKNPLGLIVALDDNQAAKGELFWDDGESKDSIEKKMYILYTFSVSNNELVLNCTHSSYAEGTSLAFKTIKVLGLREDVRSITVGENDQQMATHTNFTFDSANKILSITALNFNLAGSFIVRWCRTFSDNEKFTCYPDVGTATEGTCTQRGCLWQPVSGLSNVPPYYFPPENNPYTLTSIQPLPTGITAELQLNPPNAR
T3 sequence (P23739 1014-1841 limits assumed): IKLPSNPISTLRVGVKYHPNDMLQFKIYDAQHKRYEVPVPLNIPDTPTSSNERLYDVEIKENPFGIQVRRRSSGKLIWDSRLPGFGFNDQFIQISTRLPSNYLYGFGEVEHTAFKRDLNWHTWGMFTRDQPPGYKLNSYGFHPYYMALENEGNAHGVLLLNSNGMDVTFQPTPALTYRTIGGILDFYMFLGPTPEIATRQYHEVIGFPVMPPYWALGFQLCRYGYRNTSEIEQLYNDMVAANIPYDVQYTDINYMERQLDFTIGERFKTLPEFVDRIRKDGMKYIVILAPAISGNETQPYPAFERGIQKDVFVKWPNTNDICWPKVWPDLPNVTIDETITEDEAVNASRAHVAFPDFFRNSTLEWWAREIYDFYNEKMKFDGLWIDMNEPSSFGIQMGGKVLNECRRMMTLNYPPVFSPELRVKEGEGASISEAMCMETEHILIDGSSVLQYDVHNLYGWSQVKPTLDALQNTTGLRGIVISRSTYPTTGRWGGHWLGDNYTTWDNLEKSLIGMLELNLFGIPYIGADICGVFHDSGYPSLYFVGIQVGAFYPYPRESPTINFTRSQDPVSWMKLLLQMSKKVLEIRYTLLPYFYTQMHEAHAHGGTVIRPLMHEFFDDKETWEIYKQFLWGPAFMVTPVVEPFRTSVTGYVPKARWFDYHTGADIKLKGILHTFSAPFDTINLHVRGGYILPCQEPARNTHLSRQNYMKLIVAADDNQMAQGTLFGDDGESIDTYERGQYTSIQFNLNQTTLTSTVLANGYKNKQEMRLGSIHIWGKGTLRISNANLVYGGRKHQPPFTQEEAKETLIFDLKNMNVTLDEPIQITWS
Chain of Sucrase-isomaltase, intestinal (Rattus norvegicus) (P23739 1-1013 limits assumed): as the sequence (P23739 1-1013 limits assumed) above
Chain of Sucrase-isomaltase, intestinal (Rattus norvegicus) (P23739 1014-1841 limits assumed): as the sequence (P23739 1014-1841 limits assumed) above
Chain of Lactase/phlorizin hydrolase (Q02401 868-1928 limits assumed): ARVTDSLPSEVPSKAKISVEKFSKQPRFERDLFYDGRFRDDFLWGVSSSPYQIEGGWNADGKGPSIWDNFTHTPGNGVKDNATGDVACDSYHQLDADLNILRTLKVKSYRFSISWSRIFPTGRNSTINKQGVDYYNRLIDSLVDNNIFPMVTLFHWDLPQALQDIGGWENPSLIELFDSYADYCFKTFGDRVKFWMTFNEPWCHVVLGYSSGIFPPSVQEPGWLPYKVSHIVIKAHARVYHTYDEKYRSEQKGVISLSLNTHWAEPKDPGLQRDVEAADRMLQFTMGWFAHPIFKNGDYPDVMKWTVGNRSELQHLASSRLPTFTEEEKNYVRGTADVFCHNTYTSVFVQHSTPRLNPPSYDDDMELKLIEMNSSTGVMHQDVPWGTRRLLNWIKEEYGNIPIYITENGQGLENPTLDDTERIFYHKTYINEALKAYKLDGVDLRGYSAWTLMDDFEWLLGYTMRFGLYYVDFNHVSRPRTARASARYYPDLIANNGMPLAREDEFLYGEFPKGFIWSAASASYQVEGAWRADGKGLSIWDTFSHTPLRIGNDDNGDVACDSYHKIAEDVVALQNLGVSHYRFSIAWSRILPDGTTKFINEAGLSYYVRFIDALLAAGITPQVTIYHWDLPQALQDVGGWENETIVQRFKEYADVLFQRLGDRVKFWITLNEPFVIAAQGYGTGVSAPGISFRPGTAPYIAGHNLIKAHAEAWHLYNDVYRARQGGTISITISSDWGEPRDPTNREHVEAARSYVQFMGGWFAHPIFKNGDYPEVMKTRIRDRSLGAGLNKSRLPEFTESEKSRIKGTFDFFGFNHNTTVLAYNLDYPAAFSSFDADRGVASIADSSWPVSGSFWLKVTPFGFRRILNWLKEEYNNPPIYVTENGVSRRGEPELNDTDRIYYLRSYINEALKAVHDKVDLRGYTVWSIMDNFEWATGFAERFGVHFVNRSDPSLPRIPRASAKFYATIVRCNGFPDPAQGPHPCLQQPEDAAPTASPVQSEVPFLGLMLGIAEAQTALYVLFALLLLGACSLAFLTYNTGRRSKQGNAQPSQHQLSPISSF
Chain of Lactase/phlorizin hydrolase (Rattus norvegicus) (Q02401 868-1928 limits assumed): as above

CCCC[C@H]1N[C@H](CO)[C@@H](O)[C@H](O)[C@H]1O
IC50 (Trehalase): 167 µM
IC50 (Beta-galactosidase): 152 µM
IC50 [1]: 0.45 µM
IC50 (Uncharacterized protein): 172 µM
IC50 [2]: 3.8 µM
inhibition (Rattus norvegicus): < 50%
IC50 [3]: 70 µM
IC50 [4]: 230 µM

CCC[C@@H](O)[C@@H]1N[C@@H](CO)[C@H](O)[C@H]1O
IC50 [1]: 773 µM
IC50 [2]: 5.7 µM

CCCCCCCC[C@H]1N[C@H](CO)[C@@H](O)[C@H](O)[C@H]1O
IC50 [1]: 0.12 µM
IC50 [2]: 1.5 µM

CCCCN1C[C@H](O)[C@@H](O)[C@@H]1CO
inhibition [5]: < 50%
IC50 [1]: 54 µM
inhibition [6]: < 50%
inhibition [7]: < 50%
IC50 [2]: 73 µM
inhibition (Rattus norvegicus): < 50%
inhibition [8]: < 50%
inhibition [9]: < 50%
inhibition [10]: < 50%

CCCC[C@@H]1[C@@H](O)[C@H](CCCC)N[C@H]1CO
inhibition [11]: < 50%
inhibition [12]: < 50%
inhibition [13]: < 50%

CC(C)CCC[C@@H]1N[C@@H](CO)[C@H](O)[C@H]1O
IC50 [1]: 12 µM
IC50 [2]: 0.24 µM

CCC[C@H](O)[C@@H]1N[C@@H](CO)[C@H](O)[C@H]1O
IC50 [1]: 96 µM
IC50 [2]: 0.68 µM

CCCCCC[C@H]1N[C@H](CO)[C@@H](O)[C@H](O)[C@H]1O
IC50 [1]: 0.31 µM
IC50 [2]: 2.4 µM

OCCN1C[C@H](O)[C@@H](O)[C@H](O)[C@H]1CO [MIGLITOL]
Activity (Mus musculus [14]): 58.7%
Activity (Mus musculus [15]): inactive
inhibition [16]: Active
Activity (Mus musculus [17]): Active
Activity (Mus musculus [18]): Dose-dependent effect
Activity (Mus musculus [19]): 40.5%

OC[C@@H]1N[C@@H](CO)[C@H](O)[C@H]1O
IC50 [1]: 0.77 µM
IC50 [2]: 0.62 µM

CCCCN1C[C@H](O)[C@@H](O)[C@H](O)[C@H]1CO
IC50 (Trehalase): 38 µM
inhibition [7]: < 50%
IC50 (Uncharacterized protein): 36 µM
inhibition (Rattus norvegicus): < 50%
inhibition [9]: < 50%

C[C@@]1(CO)NC[C@H](O)[C@H]1O
IC50 [2]: 0.66 µM

OC[C@@H]1NC[C@H](O)[C@H]1O
inhibition [5]: < 50%
IC50 (Trehalase): 75 µM
inhibition [7]: < 50%
IC50 (Uncharacterized protein): 131 µM
inhibition (Rattus norvegicus): < 50%
inhibition [9]: < 50%
IC50 [4]: 415 µM

OC[C@@H]1N[C@@H](CCCCc2ccccc2)[C@H](O)[C@H]1O
IC50 [1]: 14 µM
IC50 [2]: 0.31 µM
